Data as given in ChEMBL document CHEMBL1157145, “Cytotoxic activity of proflavine diureas: synthesis, antitumor, evaluation and DNA binding properties of 1',1''-(acridin-3,6-diyl)-3',3''-dialkyldiureas” (Bioorg Med Chem, 2008).
pIC50: −log10 of the molar value. Each block holds one molecule with its values, some of them ahead of it.

Tests used:
HeLa = test: Cytotoxicity against human HeLa cells after 48 hrs by MTT assay; type: functional, cell-based
HCT-116 = test: Cytotoxicity against human HCT116 cells after 72 hrs by MTT assay; type: functional, cell-based
DNA = test: Binding affinity to calf thymus DNA at 4 uM by fluorescence spectrophotometric titration; type: nucleic-acid assay; conditions: Bos taurus
Outline: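 ctDNA sonicated in TE buffer, concentration taken from A260 and given in base pairs. Compound (4 µM) in 0.01 M Tris, pH 7.4, 25 °C titrated with ctDNA (0–55 µM bp) until spectra stopped changing. Excitation 424 nm, slit widths 10 nm; binding constant derived from the change in emission.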

Compound: COc1cc([C@@H]2c3cc4c(cc3[C@@H](O[C@@H]3O[C@@H]5CO[C@@H](C)O[C@H]5[C@H](O)[C@H]3O)[C@H]3COC(=O)[C@H]23)OCO4)cc(OC)c1O [ETOPOSIDE]
pIC50 (HeLa): 5.54

Compound: CC(C)C1=Cc2ccc3c(c2C(=O)C1=O)CCCC3(C)C [MILTIRONE]
Activity (HCT-116): 12.39 µM

K (DNA): 7.95 ×10⁵ /M
Compound: Nc1ccc2cc3ccc(N)cc3nc2c1
